Source: ChEMBL document CHEMBL3272181, “Design of substrate-site-directed irreversible inhibitors of adenosine 5'-phosphate aminohydrolase. Effect of substrate substituents on affinity for the substrate site” (J Med Chem, 1976)

Key:
[1] = Retardation factor, Rf of the compound in 5:2:3 1-butanol-acetic acid-water by paper chromatographic analysis; format: physicochemical; details: buffer
[2] = Retardation factor, Rf of the compound in 1:1 2-propanol-0.25 M triethylammonium bicarbonate by paper chromatographic analysis; format: physicochemical
[3] = organism: Oryctolagus cuniculus; assay: Activity at rabbit muscle AMP aminohydrolase after 24 hrs by Lineweaver-Burk plot analysis relative to AMP; format: tissue-based; details: Muscle tissue
[4] = Linear competitive inhibition of rabbit muscle AMP aminohydrolase using AMP as substrate at 12 to 24 uM by Lineweaver-Burk plot analysis; format: tissue-based, Oryctolagus cuniculus, Muscle tissue
In short: (§1)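 Rabbit-muscle AMP aminohydrolase (Grade IV), diluted into 1 M KCl before use. Assayed at 22° in 0.01 M citrate buffer pH 6.5 with 25 mM KCl, following the fall in absorbance at 265 nm (Δε 8400, except 8-bromo-AMP). Initial velocities were linear and proportional to enzyme. At least four substrate and two inhibitor levels were used; parameters came from Lineweaver-Burk plots.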

[5] = organism: Oryctolagus cuniculus; assay: Activity at rabbit muscle AMP aminohydrolase by Lineweaver-Burk plot analysis; format: tissue-based; details: Muscle tissue; in short: as §1
[6] = Retardation factor, Rf of the compound in 4:1:5 1-butanol-acetic acid-water by paper chromatographic analysis; format: physicochemical; details: buffer
[7] = Retardation factor, Rf of the compound in 7:3 1-propanol-water by paper chromatographic analysis; format: physicochemical; details: buffer
[8] = Linear competitive inhibition of rabbit muscle AMP aminohydrolase using AMP as substrate at 49 to 99 uM by Lineweaver-Burk plot analysis; format: tissue-based, Oryctolagus cuniculus, Muscle tissue; in short: as §1
[9] = Retardation factor, Rf of the compound in 7:3 95% ethanol-1M ammonium acetate at pH 7.5 by paper chromatographic analysis; format: physicochemical
[10] = Linear competitive inhibition of rabbit muscle AMP aminohydrolase using AMP as substrate at 26 to 52 uM by Lineweaver-Burk plot analysis; format: tissue-based, Oryctolagus cuniculus, Muscle tissue; in short: as §1
[11] = Stability of the compound assessed as pancreatic protease type 1 (unknown origin)-mediated amide linkage cleavage at pH 7.6 after 24 hrs by paper electrophoretic analysis; format: ADME; details: buffer, pH 7.6, 24 h
In short: (§2)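 Compounds were incubated at 37° for 24 h in 0.05 M Tris pH 7.6 (2 ml) with one of: acylase 20 mg; pancreatic protease I 20 mg; fungal II 20 mg; papaya III 10 mg; bacterial IV 200 mg; VI 30 mg; VII 30 or 15 mg; X 5 mg; or hog-intestine peptidase 20 mg. Amide cleavage was checked by paper electrophoresis (pH 7.6, 4 kV, 30 min).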

[12] = Stability of the compound assessed as fungal protease type 2-mediated amide linkage cleavage at pH 7.6 after 24 hrs by paper electrophoretic analysis; format: ADME; details: fungi, buffer, pH 7.6, 24 h; in short: as §2
[13] = Stability of the compound assessed as papaya protease type 3-mediated amide linkage cleavage at pH 7.6 after 24 hrs by paper electrophoretic analysis; format: ADME; details: carica papaya, buffer, pH 7.6, 24 h; in short: as §2
[14] = Stability of the compound assessed as bacterial protease type 4-mediated amide linkage cleavage at pH 7.6 after 24 hrs by paper electrophoretic analysis; format: ADME; details: bacteria, buffer, pH 7.6, 24 h; in short: as §2
[15] = Stability of the compound assessed as bacterial protease type 6-mediated amide linkage cleavage at pH 7.6 after 24 hrs by paper electrophoretic analysis; format: ADME; details: bacteria, buffer, pH 7.6, 24 h; in short: as §2
[16] = Stability of the compound assessed as bacterial protease type 7-mediated amide linkage cleavage at pH 7.6 after 24 hrs by paper electrophoretic analysis; format: ADME; details: bacteria, buffer, pH 7.6, 24 h; in short: as §2
[17] = Stability of the compound assessed as bacterial protease type 8-mediated amide linkage cleavage at pH 7.6 after 24 hrs by paper electrophoretic analysis; format: ADME; details: bacteria, buffer, pH 7.6, 24 h
[18] = Stability of the compound assessed as bacterial protease type 10-mediated amide linkage cleavage at pH 7.6 after 24 hrs by paper electrophoretic analysis; format: ADME; details: bacteria, buffer, pH 7.6, 24 h; in short: as §2
[19] = Stability of the compound assessed as acylase (unknown origin)-mediated amide linkage cleavage at pH 7.6 after 24 hrs by paper electrophoretic analysis; format: ADME; details: buffer, pH 7.6, 24 h; in short: as §2
[20] = Stability of the compound assessed as hog intestinal peptidase-mediated amide linkage cleavage at pH 7.6 after 24 hrs by paper electrophoretic analysis; format: ADME, Sus scrofa; details: pig, isolated protein, pH 7.6, 24 h; in short: as §2
[21] = Linear competitive inhibition of rabbit muscle AMP aminohydrolase using AMP as substrate at 64 to 128 uM by Lineweaver-Burk plot analysis; format: tissue-based, Oryctolagus cuniculus, Muscle tissue; in short: as §1
[22] = Stability of the compound in Tris buffer at pH 8.5 at 22 degC; format: physicochemical
[23] = Retardation factor, Rf of the compound in 7:1:2 2-propanol-concentrated ammonia-water by paper chromatographic analysis; format: physicochemical; details: buffer
[24] = Linear competitive inhibition of rabbit muscle AMP aminohydrolase using AMP as substrate at 49 to 148 uM by Lineweaver-Burk plot analysis; format: tissue-based, Oryctolagus cuniculus, Muscle tissue; in short: as §1
[25] = organism: Oryctolagus cuniculus; assay: Activity at rabbit muscle AMP aminohydrolase after 48 hrs by Lineweaver-Burk plot analysis relative to AMP; format: tissue-based; details: Muscle tissue
[26] = Non-linear competitive inhibition of rabbit muscle AMP aminohydrolase using AMP as substrate at 23 uM by Lineweaver-Burk plot analysis; format: tissue-based, Oryctolagus cuniculus, Muscle tissue; in short: as §1
[27] = Non-linear competitive inhibition of rabbit muscle AMP aminohydrolase using AMP as substrate at 46 uM by Lineweaver-Burk plot analysis; format: tissue-based, Oryctolagus cuniculus, Muscle tissue; in short: as §1
[28] = Linear competitive inhibition of rabbit muscle AMP aminohydrolase using AMP as substrate at 14 to 28 uM by Lineweaver-Burk plot analysis; format: tissue-based, Oryctolagus cuniculus, Muscle tissue; in short: as §1
[29] = Linear competitive inhibition of rabbit muscle AMP aminohydrolase using AMP as substrate at 21 to 42 uM by Lineweaver-Burk plot analysis; format: tissue-based, Oryctolagus cuniculus, Muscle tissue; in short: as §1
[30] = Linear competitive inhibition of rabbit muscle AMP aminohydrolase using AMP as substrate at 27 to 54 uM by Lineweaver-Burk plot analysis; format: tissue-based, Oryctolagus cuniculus, Muscle tissue; in short: as §1
[31] = Linear competitive inhibition of rabbit muscle AMP aminohydrolase using AMP as substrate at 11 to 22 uM by Lineweaver-Burk plot analysis; format: tissue-based, Oryctolagus cuniculus, Muscle tissue; in short: as §1
[32] = Linear competitive inhibition of rabbit muscle AMP aminohydrolase using AMP as substrate at 11 to 23 uM by Lineweaver-Burk plot analysis; format: tissue-based, Oryctolagus cuniculus, Muscle tissue; in short: as §1
[33] = Linear noncompetitive inhibition of rabbit muscle AMP aminohydrolase using AMP as substrate at 19 to 38 uM by Lineweaver-Burk plot analysis; format: tissue-based, Oryctolagus cuniculus, Muscle tissue; in short: as §1

CCCOC(=O)NCC(C[C@H]1O[C@@H](n2cnc3c(N)ncnc32)[C@H](O)[C@@H]1O)P(=O)(O)O (stereo partly drawn)
Rf [1]: 0.55 | Rf [2]: 0.81 | Activity [3]: 0% | Ki [4]: 14 µM

CC(=O)O[C@@H]1[C@H](OC(C)=O)[C@@H](COP(=O)(O)O)O[C@H]1n1cnc2c(N)ncnc21
Km [5]: 670 µM | Rf [1]: 0.56 | Rf [6]: 0.34 | Rf [7]: 0.41 | Activity [3]: 0.07% | Ki [8]: 105 µM

CC(=O)OC(C[C@H]1O[C@@H](n2cnc3c(N)ncnc32)[C@@H]2OC(C)(C)O[C@@H]21)P(=O)(O)O (stereo partly drawn)
Rf [1]: 0.65 | Rf [6]: 0.5 | Rf [9]: 0.39 | Rf [7]: 0.49

CC(=O)NCC(C[C@H]1O[C@@H](n2cnc3c(N)ncnc32)[C@H](O)[C@@H]1O)P(=O)(O)O (stereo partly drawn)
Km [5]: 80 µM | Rf [1]: 0.29 | Rf [2]: 0.73 | Activity [3]: 0.61% | Ki [10]: 20 µM | Stability [11]: Stable | Stability [12]: Stable | Stability [13]: Stable | Stability [14]: Stable | Stability [15]: Stable | Stability [16]: Stable | Stability [17]: Stable | Stability [18]: Stable | Stability [19]: Stable | Stability [20]: Stable

Nc1ncnc2c1ncn2[C@@H]1O[C@H](COP(=O)(O)O)[C@@H](O)[C@H]1O
Km [5]: 600 µM | Vmax [5]: 294 µmol/min | Activity [3]: 100%

N#CC(C[C@H]1O[C@@H](n2cnc3c(N)ncnc32)[C@H](O)[C@@H]1O)P(=O)(O)O (stereo partly drawn)
Rf [1]: 0.27 | Rf [2]: 0.71

CC(=O)OC(C[C@H]1O[C@@H](n2cnc3c(N)ncnc32)[C@H](O)[C@@H]1O)P(=O)(O)O (stereo partly drawn)
Km [5]: 120 µM | Rf [1]: 0.31 | Rf [6]: 0.18 | Rf [9]: 0.17 | Rf [7]: 0.27 | Activity [3]: 7.8% | Ki [21]: 330 µM | Stability [22]: 16 h

CC1(C)O[C@@H]2[C@H](O1)[C@@H](COP(=O)(O)O)O[C@H]2n1cnc2c(N)ncnc21
Km [5]: 130 µM | Rf [1]: 0.59 | Rf [23]: 0.34 | Rf [6]: 0.4 | Rf [9]: 0.3 | Activity [3]: 0.5% | Ki [24]: 260 µM

CC(=O)NC[C@@H](OP(=O)(O)O)[C@H]1O[C@@H](n2cnc3c(N)ncnc32)[C@H](O)[C@@H]1O
Activity [25]: > 0% | Ki [26]: 47 µM | Ki [27]: 30 µM

CCC(=O)NC[C@H](OP(=O)(O)O)[C@H]1O[C@@H](n2cnc3c(N)ncnc32)[C@H](O)[C@@H]1O
Ki [28]: 42 µM

CCC(=O)NCC(C[C@H]1O[C@@H](n2cnc3c(N)ncnc32)[C@H](O)[C@@H]1O)P(=O)(O)O (stereo partly drawn)
Rf [1]: 0.39 | Rf [2]: 0.83 | Activity [3]: 0% | Ki [29]: 17 µM | Stability [11]: Stable | Stability [12]: Stable | Stability [13]: Stable | Stability [14]: Stable | Stability [15]: Stable | Stability [16]: Stable | Stability [17]: Stable | Stability [18]: Stable | Stability [19]: Stable | Stability [20]: Stable

NCC(C[C@H]1O[C@@H](n2cnc3c(N)ncnc32)[C@H](O)[C@@H]1O)P(=O)(O)O (stereo partly drawn)
Km [5]: 140 µM | Rf [1]: 0.21 | Rf [2]: 0.49 | Activity [3]: 0.65%

COC(=O)NCC(C[C@H]1O[C@@H](n2cnc3c(N)ncnc32)[C@H](O)[C@@H]1O)P(=O)(O)O (stereo partly drawn)
Rf [1]: 0.33 | Rf [2]: 0.75 | Activity [3]: 0% | Ki [30]: 19 µM

CCOC(=O)NCC(C[C@H]1O[C@@H](n2cnc3c(N)ncnc32)[C@H](O)[C@@H]1O)P(=O)(O)O (stereo partly drawn)
Rf [1]: 0.41 | Rf [2]: 0.78 | Activity [3]: 0% | Ki [31]: 16 µM

CC(=O)NC[C@H](OP(=O)(O)O)[C@H]1O[C@@H](n2cnc3c(N)ncnc32)[C@H](O)[C@@H]1O
Activity [3]: > 0% | Ki [32]: 18 µM

CCC(=O)NC[C@@H](OP(=O)(O)O)[C@H]1O[C@@H](n2cnc3c(N)ncnc32)[C@H](O)[C@@H]1O
Activity [25]: 0% | Ki [33]: 205 µM
